Measured values: ChEMBL document CHEMBL4680068, “Towards a RIOK2 chemical probe: cellular potency improvement of a selective 2-(acylamino)pyridine series” (RSC Med Chem, 2021)

Assays:
[1] = molecular target: Serine/threonine-protein kinase RIO2 (Homo sapiens, UniProt Q9BVS4); test: Displacement of tracer K5 from N-terminal nanoluciferase-tagged RIOK2 (unknown origin) expressed in HEK293 cells measured after 2 hrs by NanoBRET assay; format: cell-based
[2] = molecular target: T1, Mitogen-activated protein kinase 8 (Homo sapiens, UniProt P45983); test: Inhibition of full length recombinant human MAPK8 using ATF2 as substrate incubated for 40 mins in presence of [gamma33P]ATP by radiometric scintillation analysis
T1 sequence (P45983 whole entry): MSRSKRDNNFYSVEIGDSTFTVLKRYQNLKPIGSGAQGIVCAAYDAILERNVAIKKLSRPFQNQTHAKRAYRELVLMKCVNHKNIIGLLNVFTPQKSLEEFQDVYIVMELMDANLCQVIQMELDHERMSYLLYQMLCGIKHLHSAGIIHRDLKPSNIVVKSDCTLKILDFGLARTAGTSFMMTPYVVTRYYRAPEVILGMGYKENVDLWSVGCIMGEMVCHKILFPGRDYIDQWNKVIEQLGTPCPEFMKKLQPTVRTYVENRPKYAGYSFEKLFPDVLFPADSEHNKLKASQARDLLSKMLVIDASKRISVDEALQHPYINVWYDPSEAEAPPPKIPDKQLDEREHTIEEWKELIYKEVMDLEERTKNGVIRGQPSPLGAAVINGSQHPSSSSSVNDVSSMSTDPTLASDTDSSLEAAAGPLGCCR
Procedure, shortened: (§1)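 Eurofins radiometric enzymatic kinase assay run at the Km of ATP for each kinase. Activity was read as incorporation of radiolabelled ATP into a peptide substrate, in a homogeneous format.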

[3] = molecular target: T2, Mitogen-activated protein kinase 10 (Homo sapiens, UniProt P53779); test: Inhibition of full length recombinant human MAPK10 using peptide substrate incubated for 40 mins in presence of [gamma33P]ATP by radiometric scintillation analysis; procedure, shortened: as §1
T2 sequence (P53779 whole entry): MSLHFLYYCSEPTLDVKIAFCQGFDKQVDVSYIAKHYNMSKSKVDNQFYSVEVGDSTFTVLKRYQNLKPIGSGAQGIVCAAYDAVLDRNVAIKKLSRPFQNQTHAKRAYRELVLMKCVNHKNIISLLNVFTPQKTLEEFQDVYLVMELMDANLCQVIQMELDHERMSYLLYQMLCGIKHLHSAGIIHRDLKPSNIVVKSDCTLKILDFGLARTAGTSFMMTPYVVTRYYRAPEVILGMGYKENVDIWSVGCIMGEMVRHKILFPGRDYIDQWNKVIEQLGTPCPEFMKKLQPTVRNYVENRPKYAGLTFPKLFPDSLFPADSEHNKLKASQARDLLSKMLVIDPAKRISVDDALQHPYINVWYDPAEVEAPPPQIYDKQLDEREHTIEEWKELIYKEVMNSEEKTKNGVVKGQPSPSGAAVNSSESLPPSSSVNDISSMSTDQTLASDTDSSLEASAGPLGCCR

[4] = molecular target: T3, Glycogen synthase kinase-3 alpha (Homo sapiens, UniProt P49840); test: Inhibition of recombinant human GSK3alpha S449A mutant (2 to end residues) using YRRAAVPPSPSLSR peptide as substrate incubated for 40 mins in presence of [gamma33P]ATP by radiometric scintillation analysis
T3 sequence (P49840 whole entry): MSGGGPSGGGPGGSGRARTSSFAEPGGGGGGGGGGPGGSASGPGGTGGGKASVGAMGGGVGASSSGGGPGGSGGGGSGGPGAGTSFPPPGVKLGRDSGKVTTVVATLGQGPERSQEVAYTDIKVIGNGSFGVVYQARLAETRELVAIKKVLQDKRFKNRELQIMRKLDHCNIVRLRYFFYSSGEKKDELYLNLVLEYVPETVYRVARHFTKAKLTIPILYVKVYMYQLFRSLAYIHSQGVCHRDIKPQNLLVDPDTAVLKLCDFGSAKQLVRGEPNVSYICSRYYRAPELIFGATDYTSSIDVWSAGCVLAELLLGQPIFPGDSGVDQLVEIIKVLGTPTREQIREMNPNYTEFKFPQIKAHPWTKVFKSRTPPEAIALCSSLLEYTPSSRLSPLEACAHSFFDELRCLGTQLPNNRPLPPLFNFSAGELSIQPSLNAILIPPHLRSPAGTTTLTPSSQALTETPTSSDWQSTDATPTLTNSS
Procedure, shortened: (§2)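 Orthogonal homogeneous enzymatic kinase assay, run by a contract provider. GSK3α activity was read as incorporation of radiolabelled ATP into a peptide substrate. ATP was at its Km.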

[5] = molecular target: T4, SNF-related serine/threonine-protein kinase (Homo sapiens, UniProt Q9NRH2); test: Inhibition of recombinant human SNRK E97G/P116A mutant (1 to 505 residues) using KKLRRTLSFAEPG peptide as substrate incubated for 40 mins in presence of [gamma33P]ATP by radiometric scintillation analysis; procedure, shortened: as §1
T4 sequence (Q9NRH2 whole entry): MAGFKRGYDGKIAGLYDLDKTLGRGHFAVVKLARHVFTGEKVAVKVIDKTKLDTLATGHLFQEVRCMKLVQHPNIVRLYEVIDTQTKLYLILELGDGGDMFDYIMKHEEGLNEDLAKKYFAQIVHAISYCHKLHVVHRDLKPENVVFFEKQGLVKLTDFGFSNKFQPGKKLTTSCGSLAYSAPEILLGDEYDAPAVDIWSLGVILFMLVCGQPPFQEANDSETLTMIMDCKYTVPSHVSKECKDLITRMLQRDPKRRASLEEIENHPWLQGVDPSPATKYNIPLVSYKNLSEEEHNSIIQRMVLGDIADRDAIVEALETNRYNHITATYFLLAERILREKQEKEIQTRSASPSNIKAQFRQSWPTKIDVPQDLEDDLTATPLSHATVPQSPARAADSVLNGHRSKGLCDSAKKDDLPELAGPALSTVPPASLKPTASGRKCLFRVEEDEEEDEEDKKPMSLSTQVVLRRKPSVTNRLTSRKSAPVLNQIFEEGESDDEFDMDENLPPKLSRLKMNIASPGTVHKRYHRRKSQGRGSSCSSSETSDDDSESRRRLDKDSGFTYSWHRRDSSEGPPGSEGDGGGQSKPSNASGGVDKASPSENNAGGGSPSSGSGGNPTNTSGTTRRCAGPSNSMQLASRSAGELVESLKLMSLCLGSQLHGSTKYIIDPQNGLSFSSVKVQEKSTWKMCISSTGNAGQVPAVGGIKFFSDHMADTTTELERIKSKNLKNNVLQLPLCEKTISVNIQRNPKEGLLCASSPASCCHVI

[6] = molecular target: T5, Homeodomain-interacting protein kinase 1 (Homo sapiens, UniProt Q86Z02); test: Inhibition of human HIPK1 (158 to 555 residues) using myelin ba as substrate incubated for 40 mins in presence of [gamma33P]ATP by radiometric scintillation analysis; procedure, shortened: as §1
T5 sequence (Q86Z02 whole entry, the tested form may be a part): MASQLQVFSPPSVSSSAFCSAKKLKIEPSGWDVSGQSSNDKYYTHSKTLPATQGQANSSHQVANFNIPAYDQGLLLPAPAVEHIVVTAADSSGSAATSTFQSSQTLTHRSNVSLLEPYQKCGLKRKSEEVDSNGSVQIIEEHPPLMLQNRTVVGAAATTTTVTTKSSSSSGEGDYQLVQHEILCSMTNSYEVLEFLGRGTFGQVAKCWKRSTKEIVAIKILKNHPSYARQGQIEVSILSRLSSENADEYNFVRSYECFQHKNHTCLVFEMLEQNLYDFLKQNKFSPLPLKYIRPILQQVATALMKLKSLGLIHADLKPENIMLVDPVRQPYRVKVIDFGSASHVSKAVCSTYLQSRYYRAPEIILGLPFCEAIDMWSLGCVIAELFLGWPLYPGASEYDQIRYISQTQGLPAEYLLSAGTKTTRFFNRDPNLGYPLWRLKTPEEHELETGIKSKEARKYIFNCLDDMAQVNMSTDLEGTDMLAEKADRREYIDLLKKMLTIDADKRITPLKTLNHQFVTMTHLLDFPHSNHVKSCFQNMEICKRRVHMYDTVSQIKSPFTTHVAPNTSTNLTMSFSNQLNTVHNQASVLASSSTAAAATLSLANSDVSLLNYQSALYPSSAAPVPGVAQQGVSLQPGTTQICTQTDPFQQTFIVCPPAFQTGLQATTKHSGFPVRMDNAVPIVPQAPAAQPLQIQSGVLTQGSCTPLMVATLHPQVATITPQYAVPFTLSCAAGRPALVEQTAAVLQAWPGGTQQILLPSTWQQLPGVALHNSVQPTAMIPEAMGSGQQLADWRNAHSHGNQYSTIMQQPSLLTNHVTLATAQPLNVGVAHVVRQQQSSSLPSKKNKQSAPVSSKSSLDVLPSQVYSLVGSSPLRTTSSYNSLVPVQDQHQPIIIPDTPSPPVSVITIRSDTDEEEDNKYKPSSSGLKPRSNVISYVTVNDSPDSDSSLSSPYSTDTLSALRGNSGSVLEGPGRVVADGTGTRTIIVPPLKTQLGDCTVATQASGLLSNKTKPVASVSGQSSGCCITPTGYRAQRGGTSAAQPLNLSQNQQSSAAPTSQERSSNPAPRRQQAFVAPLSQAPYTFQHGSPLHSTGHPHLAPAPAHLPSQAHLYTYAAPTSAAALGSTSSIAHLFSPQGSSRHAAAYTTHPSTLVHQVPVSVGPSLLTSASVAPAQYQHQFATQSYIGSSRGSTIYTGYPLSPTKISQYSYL

[7] = molecular target: T1, Mitogen-activated protein kinase 8; test: Binding affinity to full length recombinant human MAPK8 using ATF2 as substrate incubated for 40 mins in presence of [gamma33P]ATP by radiometric scintillation analysis; procedure, shortened: as §1
[8] = molecular target: T2, Mitogen-activated protein kinase 10; test: Binding affinity to full length recombinant human MAPK10 using peptide substrate incubated for 40 mins in presence of [gamma33P]ATP by radiometric scintillation analysis; procedure, shortened: as §1
[9] = molecular target: T3, Glycogen synthase kinase-3 alpha; test: Binding affinity to recombinant human GSK3alpha S449A mutant (2 to end residues) using YRRAAVPPSPSLSR peptide as substrate incubated for 40 mins in presence of [gamma33P]ATP by radiometric scintillation analysis; procedure, shortened: as §2
[10] = molecular target: T4, SNF-related serine/threonine-protein kinase; test: Binding affinity to recombinant human SNRK E97G/P116A mutant (1 to 505 residues) using KKLRRTLSFAEPG peptide as substrate incubated for 40 mins in presence of [gamma33P]ATP by radiometric scintillation analysis; procedure, shortened: as §1
[11] = molecular target: T5, Homeodomain-interacting protein kinase 1; test: Binding affinity to human HIPK1 (158 to 555 residues) using myelin ba as substrate incubated for 40 mins in presence of [gamma33P]ATP by radiometric scintillation analysis; procedure, shortened: as §1

Chain of Serine/threonine-protein kinase RIO2 (Q9BVS4 whole entry): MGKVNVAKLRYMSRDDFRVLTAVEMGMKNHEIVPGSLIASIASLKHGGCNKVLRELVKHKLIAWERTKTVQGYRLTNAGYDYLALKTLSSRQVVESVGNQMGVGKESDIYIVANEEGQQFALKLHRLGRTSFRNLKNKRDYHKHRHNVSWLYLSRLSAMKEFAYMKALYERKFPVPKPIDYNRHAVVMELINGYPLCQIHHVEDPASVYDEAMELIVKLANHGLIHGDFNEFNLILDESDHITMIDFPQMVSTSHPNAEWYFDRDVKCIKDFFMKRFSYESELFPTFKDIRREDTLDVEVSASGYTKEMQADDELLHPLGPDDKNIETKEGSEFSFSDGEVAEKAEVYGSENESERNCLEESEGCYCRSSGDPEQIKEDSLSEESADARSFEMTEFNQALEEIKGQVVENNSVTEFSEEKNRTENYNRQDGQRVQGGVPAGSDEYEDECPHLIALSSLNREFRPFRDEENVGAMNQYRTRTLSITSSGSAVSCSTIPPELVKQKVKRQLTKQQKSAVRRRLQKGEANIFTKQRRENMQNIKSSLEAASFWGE

| SMILES | IC50 [1] [µM] | IC50 [2] [µM] | IC50 [3] [µM] | IC50 [4] [µM] | IC50 [5] [µM] | IC50 [6] [µM] | further results |
| --- | --- | --- | --- | --- | --- | --- | --- |
| COc1ccc2cc(C(C)C(=O)Nc3cc(C)ccn3)ccc2c1 (racemic) | 5.2 | > 10 | 0.78 | 1.9 | > 10 | > 10 | – |
| O=C(Cc1ccc2ccccc2c1)Nc1cc(C(F)(F)F)ccn1 | 7.5 | – | – | – | – | – | – |
| O=C(Cc1ccc2ccccc2c1)Nc1cc(Cl)ccn1 | 5 | > 10 | 0.52 | 0.86 | > 10 | > 10 | – |
| COc1ccnc(NC(=O)[C@@H](C)c2ccc3cc(OC)ccc3c2)c1 | 5.3 | – | – | – | – | – | – |
| COc1ccc2cc([C@H](C)C(=O)Nc3cc(C)ccn3)ccc2c1 | 6.6 | > 10 | 5.1 | 4.5 | > 10 | > 10 | – |
| COc1ccnc(NC(=O)Cc2ccc3ccccc3c2)c1 | 5.2 | > 10 | 1.3 | 4.8 | > 10 | > 10 | – |
| COc1ccc2cc([C@@H](C)C(=O)Nc3cc(C)ccn3)ccc2c1 | 7.6 | – | – | – | – | – | – |
| COc1ccnc(NC(=O)Cc2ccc(-c3ccccc3)cc2)c1 | 7.6 | – | – | – | – | – | – |
| Cc1ccnc(NC(=O)Cc2ccc3ccccc3c2)c1 | – | > 10 | 4.7 | 5.2 | > 10 | > 10 | Kd [7]: 0.22 µM; Kd [8]: 0.34 µM; Kd [9]: 0.87 µM; Kd [10]: 0.89 µM; Kd [11]: 1.1 µM |

Continued, in another order:

| IC50 [1] [µM] | SMILES | IC50 [2] [µM] | IC50 [3] [µM] | IC50 [4] [µM] | IC50 [5] [µM] | IC50 [6] [µM] | further results |
| --- | --- | --- | --- | --- | --- | --- | --- |
| 28 | COc1ccnc(NC(=O)Cc2ccc(C)c(C)c2)c1 | – | – | – | – | – | – |
| > 30 | Cc1ccnc(NC(=O)CCc2ccc3ccccc3c2)c1 | – | – | – | – | – | – |
| 14.5 | CCc1ccnc(NC(=O)Cc2ccc3ccccc3c2)c1 | – | – | – | – | – | – |
| > 30 | Cc1ccnc(NC(=O)COc2ccc3ccccc3c2)c1 | – | – | – | – | – | – |
| > 30 | Cc1ccnc(NC(=O)Cc2ccc3c(c2)OCCO3)c1 | – | – | – | – | – | – |
| 13.4 | O=C(Cc1ccc2ccccc2c1)Nc1cc(Br)ccn1 | – | – | – | – | – | – |
| > 30 | Cc1ccnc(NC(=O)Cc2ccc3c(c2)OCO3)c1 | – | – | – | – | – | – |
